The source of these data is ChEMBL document CHEMBL1156623, “Novel 1,4-benzothiazine derivatives as large conductance Ca2+-activated potassium channel openers” (J Med Chem, 2008).

Active and inactive are the calls of the source. No cut-off for these calls is given here.

Experiment [1] deals with Calcium-activated potassium channel subunit alpha-1 (Rattus norvegicus, UniProt Q62976). Nature of the experiment: (§1) Activation of large-conductance calcium-activated potassium channel-mediated vasorelaxation in endothelium-denuded normotensive Wistar rat thoracic aorta assessed as potassium chloride-induced contractile tension. The method, boiled down: (§2)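 Male Wistar rats (250-350 g); thoracic aortic rings, endothelium removed (confirmed by ACh 10 µM lack of relaxation), in Tyrode at 37 °C gassed 95% O2/5% CO2, isometric tension, 60 min equilibration. After stable KCl 20 mM contraction, 3-fold increasing cumulative concentrations added, up to 10 µM. Efficacy as % of KCl tone; pIC50 from half-reduction; mean ± SE of 5-10 experiments.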
Sequence of Calcium-activated potassium channel subunit alpha-1 (Q62976 whole entry): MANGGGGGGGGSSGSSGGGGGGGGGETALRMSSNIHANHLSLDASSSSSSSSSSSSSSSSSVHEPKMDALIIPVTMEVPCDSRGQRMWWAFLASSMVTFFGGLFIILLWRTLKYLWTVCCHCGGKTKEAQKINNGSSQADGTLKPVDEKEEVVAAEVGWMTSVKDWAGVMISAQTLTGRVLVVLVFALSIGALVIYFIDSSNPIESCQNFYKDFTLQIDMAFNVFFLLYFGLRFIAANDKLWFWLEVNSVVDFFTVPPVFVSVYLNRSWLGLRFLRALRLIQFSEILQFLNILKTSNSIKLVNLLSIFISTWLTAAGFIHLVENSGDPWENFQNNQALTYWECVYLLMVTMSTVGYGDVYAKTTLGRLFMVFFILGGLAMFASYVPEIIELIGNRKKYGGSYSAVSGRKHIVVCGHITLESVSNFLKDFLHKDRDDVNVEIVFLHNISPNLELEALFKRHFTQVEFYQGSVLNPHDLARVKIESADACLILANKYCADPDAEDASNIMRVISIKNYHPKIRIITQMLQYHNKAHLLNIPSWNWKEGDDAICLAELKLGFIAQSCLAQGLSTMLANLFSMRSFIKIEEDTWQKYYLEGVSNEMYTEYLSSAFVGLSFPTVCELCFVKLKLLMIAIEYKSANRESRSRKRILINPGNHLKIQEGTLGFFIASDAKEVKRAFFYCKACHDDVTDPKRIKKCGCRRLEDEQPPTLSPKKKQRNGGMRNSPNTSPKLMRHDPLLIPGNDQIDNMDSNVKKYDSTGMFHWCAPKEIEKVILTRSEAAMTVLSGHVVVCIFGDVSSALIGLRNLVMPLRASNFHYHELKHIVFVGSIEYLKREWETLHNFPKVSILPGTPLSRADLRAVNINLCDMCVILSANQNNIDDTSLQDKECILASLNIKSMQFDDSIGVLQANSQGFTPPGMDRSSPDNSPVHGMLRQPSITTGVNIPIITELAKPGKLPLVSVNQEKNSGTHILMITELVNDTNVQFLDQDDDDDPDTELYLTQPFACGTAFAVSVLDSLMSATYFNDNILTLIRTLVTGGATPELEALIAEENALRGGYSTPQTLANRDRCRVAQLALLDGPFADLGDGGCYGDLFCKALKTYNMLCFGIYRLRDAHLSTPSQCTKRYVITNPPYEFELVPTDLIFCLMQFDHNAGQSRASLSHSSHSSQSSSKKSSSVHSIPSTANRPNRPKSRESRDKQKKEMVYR

In experiment [2] the target is Calcium-activated potassium channel subunit alpha-1 (Rattus norvegicus) (UniProt Q62976). Nature of the experiment: Activation of large-conductance calcium-activated potassium channel-mediated vasorelaxation in endothelium-denuded normotensive Wistar rat thoracic aorta assessed as potassium chloride-induced contractile tension relative to NS-1619. Format: tissue-based.
Sequence of Calcium-activated potassium channel subunit alpha-1 (Rattus norvegicus) (Q62976 whole entry): as above

Experiment [3] has the same target. The description is as §1. Details: scale not given: the % may be the effect or the level left. Summed up: as §2
For experiment [4] the target is unchanged. Nature of the experiment: Activation of large-conductance calcium-activated potassium channel-mediated vasorelaxation in endothelium-denuded normotensive Wistar rat thoracic aorta assessed as potassium chloride-induced contraction in presence of tetraethylammonium chloride. Format: tissue-based. The method, boiled down: (§3)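 Male Wistar rats (250-350 g); endothelium-denuded thoracic aortic rings in Tyrode at 37 °C, gassed 95% O2/5% CO2, isometric tension. Denudation checked with ACh 10 µM on KCl 20 mM contraction. After KCl 20 mM contraction, IbTX 100 nM or TEA 10 mM added, then cumulative 3-fold increasing compound concentrations, max 10 µM; DMSO stock diluted in water. Efficacy as % of KCl tone; pIC50; mean ± SE, 5-10 experiments.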

For experiment [5] the target is unchanged. Nature of the experiment: Activation of large-conductance calcium-activated potassium channel-mediated vasorelaxation in endothelium-denuded normotensive Wistar rat thoracic aorta assessed as potassium chloride-induced contraction in presence of iberiotoxin. Summed up:
as §3

`O=c1[nH]c2cc(C(F)(F)F)ccc2n1-c1cc(C(F)(F)F)ccc1O`: the IC50 (commonly the point on the concentration scale where inhibition reaches its midpoint) in experiment [1] was 5.01 µM.

Consider `COc1ccc(Br)cc1[C@@H](O)[C@H]1Sc2ccc(C(F)(F)F)cc2NC1=O` (relative stereo), for which the maximal effect (Emax) – broadly, the greatest response seen or fitted, relative to the assay's reference – in experiment [2] is 70%. In addition, the half-maximal inhibitory concentration (IC50) in experiment [1] is 6.31 µM.

In the case of `COc1ccc(Br)cc1C1C(=O)Nc2cc(C(F)(F)F)ccc2[S+]1[O-]` (centres undefined), the Emax in experiment [2] was 34%. Besides, the Activity in experiment [3] is less than 50%.

With `COc1c(Br)cc(Br)cc1C1Sc2ccc(C(F)(F)F)cc2NC1=O` (centres undefined), the Emax in experiment [2] is 75%. For the same compound, in experiment [1], the IC50 is 50.1 µM.

In the case of `O=C1Nc2cc(C(F)(F)F)ccc2SC1c1cc(Cl)ccc1O` (centres undefined), the Activity in experiment [3] is less than 50%.

Take `COc1ccc(Br)cc1C1Sc2ccc(C(F)(F)F)cc2NC1=S` (centres undefined): the maximum response (Emax) in experiment [2] is 26%. Further, the Activity in experiment [3] was less than 50%.

As for `O=C1Nc2cc(C(F)(F)F)ccc2SC1c1ccccc1` (centres undefined), the maximum response (Emax) in experiment [2] was 39%. Also, the Activity in experiment [3] was less than 50%.

Turning to `COc1ccc(Br)cc1C1Sc2ccc(C(F)(F)F)cc2N(C)C1=O` (centres undefined), in experiment [2], the maximum response (Emax) came out at 67%. In experiment [4], the outcome was inactive. In experiment [1], the IC50 is 0.617 µM.

For the compound `O=C1Nc2ccccc2SC1c1ccccc1` (centres undefined), the Emax in experiment [2] is 42%. For the same compound, the Activity in experiment [3] is less than 50%.

Turning to `COc1ccccc1C1CNc2cc(C(F)(F)F)ccc2S1` (centres undefined), in experiment [2], the Emax is 100%. In experiment [1], the IC50 is 22.4 µM.

Take `O=C1Nc2cc(C(F)(F)F)ccc2SC1c1cc(Br)ccc1O` (centres undefined): the maximal response (Emax) in experiment [2] was found to be 44%. Moreover, the Activity in experiment [3] was less than 50%.

Turning to `COc1ccc(Br)cc1C1Sc2ccc(C(F)(F)F)cc2NC1=O` (centres undefined), the maximum response (Emax) in experiment [2] was determined as 77%. Further, the result in experiment [5] and in experiment [4] was inactive. In experiment [1], the IC50 was 0.0398 µM.

For `COc1ccc(Br)cc1C1CNc2cc(C(F)(F)F)ccc2S1` (centres undefined), the maximal response (Emax) in experiment [2] is less than 25%. Also, the Activity in experiment [3] was less than 50%.

For the compound `COc1ccc(Br)cc1C1Sc2ccccc2NC1=O` (centres undefined), the Emax in experiment [2] came to 100%. The IC50 in experiment [1] was 15.8 µM.
